ChEMBL document CHEMBL3272033, “Physicochemical and pharmacological studies of some 8-substituted decahydroisoquinolines” (J Med Chem, 1976)

Legend:
[1] = Effect on transmembrane action potential in dog purkinje cells assessed as change in activation time at 40 mg/l after 20 mins in presence of 5.4 mM/l K+ relative to control; assay type: functional, Canis lupus familiaris
Method in brief: (§1)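 Purkinje false tendons with attached myocardium came from adult dogs (10–15 kg) anesthetized with pentobarbital 30 mg/kg iv. Tissue was bathed in Tyrode (KCl 2.7 or 5.4 mM) gassed with 95% O2-5% CO2 at 37 °C and impaled with glass microelectrodes. Compound was given as a bolus to the final bath concentration, with records at 2–20 min. Two preparations per compound; % change from control at 20 min.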

[2] = Effect on transmembrane action potential in dog purkinje cells assessed as change in activation time at 10 mg/l after 20 mins in presence of 2.7 mM/l K+ relative to control; assay type: functional, Canis lupus familiaris
Method in brief: (§2)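 Canine Purkinje false-tendon preparations from pentobarbital-anesthetized dogs, in oxygenated Tyrode at 37 °C with KCl 2.7 or 5.4 mM. Compound given by bolus to the final bath concentration. TMAP recorded by intracellular glass microelectrode before dosing and 2–20 min after. ARV of phase 0 (V/s) and activation time (ms) expressed as % change from control at 20 min. Two preparations per compound.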

[3] = Effect on transmembrane action potential in dog purkinje cells assessed as change in amplitude at 10 mg/l after 20 mins in presence of 2.7 mM/l K+ relative to control; assay type: functional, Canis lupus familiaris; method in brief: as §1
[4] = Effect on transmembrane action potential in dog purkinje cells assessed as average rising velocity at 40 mg/l after 20 mins in presence of 5.4 mM/l K+ relative to control; assay type: functional, Canis lupus familiaris; method in brief: as §2
[5] = system: Heart; experiment: Antiarrhythmic activity in Hartley guinea pig atria assessed as change in spontaneous rate at 55.2 uM/l after 5 mins; assay type: functional, Cavia porcellus
Method in brief: (§3)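 Spontaneously beating isolated atria held under initial tension; bath fluid changed every 10 min; stabilised about 1 h. Maximum driving rate found with 1-ms square pulses at 50% above threshold voltage, 10 s every 30 s; the frequency just before failure of following is the MDR. Control is the mean of two determinations. Spontaneous rate recorded by tachograph. Values are % change from control at peak response, generally 5–30 min.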

[6] = Effect on transmembrane action potential in dog purkinje cells assessed as change in activation time at 20 mg/l after 20 mins in presence of 5.4 mM/l K+ relative to control; assay type: functional, Canis lupus familiaris; method in brief: as §2
[7] = system: Heart; experiment: Antiarrhythmic activity in Hartley guinea pig atria assessed as change in maximum driving rate at 55.2 uM/l after 5 mins; assay type: functional, Cavia porcellus; method in brief: as §3
[8] = Effect on transmembrane action potential in dog purkinje cells assessed as change in activation time at 25 mg/l after 20 mins in presence of 2.7 mM/l K+ relative to control; assay type: functional, Canis lupus familiaris; method in brief: as §2
[9] = Effect on transmembrane action potential in dog purkinje cells assessed as average rising velocity at 25 mg/l after 20 mins in presence of 2.7 mM/l K+ relative to control; assay type: functional, Canis lupus familiaris; method in brief: as §2
[10] = Effect on transmembrane action potential in dog purkinje cells assessed as change in activation time at 10 mg/l after 20 mins in presence of 5.4 mM/l K+ relative to control; assay type: functional, Canis lupus familiaris; method in brief: as §2
[11] = system: Mus musculus; experiment: Toxicity in ip dosed Swiss-Webster albino mouse; assay type: organism-based; details: in vivo
[12] = species on record: Homo sapiens; experiment: Drug absorption in buccal cavity in human at pH 5.50 after 5 mins by UV spectrometry; assay type: ADME, organism-based; details: in vivo, other, pH 5.5, 5 min
Method in brief: (§4)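 3 mg compound in 25 ml buffer (0.1 M phosphate pH 5.50 or 7.50; tetraborate pH 9.30) swished in the mouth for 5 min, expelled, and combined with a 10 ml water rinse. Made up to 50 ml; aliquot basified to pH 10 and ether-extracted, then back-extracted into 0.1 N HCl. UV absorbance read at λmax against Beer's law plots; the unrecovered fraction is taken as % absorbed. One to three subjects.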

[13] = Therapeutic index, ratio of LD50 for toxicity to ED50 for antiarrhythmic activity in ip dosed Swiss-Webster albino mouse; assay type: organism-based, Heart; details: in vivo, read-out: Ratio LD50/ED50
[14] = Effect on transmembrane action potential in dog purkinje cells assessed as change in activation time at 50 mg/l after 20 mins in presence of 2.7 mM/l K+ relative to control; assay type: functional, Canis lupus familiaris; method in brief: as §1
[15] = species on record: Homo sapiens; experiment: Drug absorption in buccal cavity in human at pH 9.3 after 5 mins by UV spectrometry; assay type: ADME, organism-based; details: in vivo, other, pH 9.3, 5 min; method in brief: as §4
[16] = Effect on transmembrane action potential in dog purkinje cells assessed as average rising velocity at 10 mg/l after 20 mins in presence of 5.4 mM/l K+ relative to control; assay type: functional, Canis lupus familiaris; method in brief: as §2
[17] = Dissociation constant, pKa of the compound in 0.01 M potassium hydrogen phthalate; assay type: physicochemical
Method in brief: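 pKa by potentiometric titration with 0.01 M potassium hydrogen phthalate in a thermostated vessel, stirred, under nitrogen bubbling, using glass and calomel electrodes. pKa is the mean pH at half-neutralization from four titrations. Endpoints were taken from parallel tangents on either side of the inflection.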

[18] = species on record: Homo sapiens; experiment: Drug absorption in buccal cavity in human at pH 7.50 after 5 mins by UV spectrometry; assay type: ADME, organism-based; details: in vivo, other, pH 7.5, 5 min; method in brief: as §4
[19] = Effect on transmembrane action potential in dog purkinje cells assessed as change in amplitude at 50 mg/l after 20 mins in presence of 2.7 mM/l K+ relative to control; assay type: functional, Canis lupus familiaris; method in brief: as §1
[20] = Effect on transmembrane action potential in dog purkinje cells assessed as change in amplitude at 25 mg/l after 20 mins in presence of 2.7 mM/l K+ relative to control; assay type: functional, Canis lupus familiaris; method in brief: as §1
[21] = Effect on transmembrane action potential in dog purkinje cells assessed as change in amplitude at 40 mg/l after 20 mins in presence of 5.4 mM/l K+ relative to control; assay type: functional, Canis lupus familiaris; method in brief: as §1
[22] = system: Mus musculus; experiment: Antiarrhythmic activity in ip dosed Swiss-Webster albino mouse assessed as prevention of chloroform-induced ventricular fibrillation; assay type: functional, Heart
[23] = Effect on transmembrane action potential in dog purkinje cells assessed as average rising velocity at 10 mg/l after 20 mins in presence of 2.7 mM/l K+ relative to control; assay type: functional, Canis lupus familiaris; method in brief: as §2
[24] = Effect on transmembrane action potential in dog purkinje cells assessed as change in amplitude at 10 mg/l after 20 mins in presence of 5.4 mM/l K+ relative to control; assay type: functional, Canis lupus familiaris; method in brief: as §1
[25] = Effect on transmembrane action potential in dog purkinje cells assessed as average rising velocity at 50 mg/l after 20 mins in presence of 2.7 mM/l K+ relative to control; assay type: functional, Canis lupus familiaris; method in brief: as §2
[26] = Effect on transmembrane action potential in dog purkinje cells assessed as change in amplitude at 20 mg/l after 20 mins in presence of 5.4 mM/l K+ relative to control; assay type: functional, Canis lupus familiaris; method in brief: as §1
[27] = Effect on transmembrane action potential in dog purkinje cells assessed as average rising velocity at 20 mg/l after 20 mins in presence of 5.4 mM/l K+ relative to control; assay type: functional, Canis lupus familiaris; method in brief: as §2
[28] = system: Heart; experiment: Antiarrhythmic activity in Hartley guinea pig atria assessed as reversible decrease in maximum driving rate compound treated for 5 mins measured up to 2 hrs post washout; assay type: functional, tissue-based; details: Cavia porcellus
Method in brief: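 After compound exposure the bath was washed out. Two MDR determinations were made every 15 min for up to 2 h to follow reversibility and recovery toward control. Bath fluid was changed every 10 min.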

[29] = system: Heart; experiment: Antiarrhythmic activity in Hartley guinea pig atria assessed as change in maximum driving rate at 73.2 uM/l after 5 mins; assay type: functional, Cavia porcellus; method in brief: as §3
[30] = system: Homo sapiens; experiment: Toxicity in human assessed as numbness at 5 x 10' -5 M administered topically to buccal cavity measured up to 15 to 20 mins; assay type: organism-based; details: in vivo, topical_or_ocular, 50 µM
[31] = system: Heart; experiment: Antiarrhythmic activity in Hartley guinea pig atria assessed as change in maximum driving rate at 36.6 uM/l after 5 mins; assay type: functional, Cavia porcellus; method in brief: as §3
[32] = system: Heart; experiment: Antiarrhythmic activity in Hartley guinea pig atria assessed as change in spontaneous rate at 36.6 uM/l after 5 mins; assay type: functional, Cavia porcellus; method in brief: as §3
[33] = system: Heart; experiment: Antiarrhythmic activity in Hartley guinea pig atria assessed as change in spontaneous rate at 73.2 uM/l after 5 mins; assay type: functional, Cavia porcellus; method in brief: as §3
[34] = system: Heart; experiment: Antiarrhythmic activity in Hartley guinea pig atria assessed as change in spontaneous rate at 55.0 uM/l after 5 mins; assay type: functional, Cavia porcellus; method in brief: as §3
[35] = Effect on transmembrane action potential in dog purkinje cells assessed as change in activation time at 20 mg/l after 20 mins in presence of 2.7 mM/l K+ relative to control; assay type: functional, Canis lupus familiaris; method in brief: as §2
[36] = Effect on transmembrane action potential in dog purkinje cells assessed as average rising velocity at 20 mg/l after 20 mins in presence of 2.7 mM/l K+ relative to control; assay type: functional, Canis lupus familiaris; method in brief: as §2
[37] = Effect on transmembrane action potential in dog purkinje cells assessed as change in amplitude at 20 mg/l after 20 mins in presence of 2.7 mM/l K+ relative to control; assay type: functional, Canis lupus familiaris; method in brief: as §1
[38] = system: Heart; experiment: Antiarrhythmic activity in Hartley guinea pig atria assessed as change in maximum driving rate at 55.0 uM/l after 5 mins; assay type: functional, Cavia porcellus; method in brief: as §3
[39] = Effect on transmembrane action potential in dog purkinje cells assessed as change in amplitude at 30 mg/l after 20 mins in presence of 2.7 mM/l K+ relative to control; assay type: functional, Canis lupus familiaris; method in brief: as §1
[40] = Effect on transmembrane action potential in dog purkinje cells assessed as average rising velocity at 30 mg/l after 20 mins in presence of 2.7 mM/l K+ relative to control; assay type: functional, Canis lupus familiaris; method in brief: as §2
[41] = Effect on transmembrane action potential in dog purkinje cells assessed as change in activation time at 30 mg/l after 20 mins in presence of 2.7 mM/l K+ relative to control; assay type: functional, Canis lupus familiaris; method in brief: as §2
[42] = system: Heart; experiment: Antiarrhythmic activity in Hartley guinea pig atria assessed as change in maximum driving rate at 58.6 uM/l after 5 mins; assay type: functional, Cavia porcellus; method in brief: as §3
[43] = system: Heart; experiment: Antiarrhythmic activity in Hartley guinea pig atria assessed as change in spontaneous rate at 58.6 uM/l after 5 mins; assay type: functional, Cavia porcellus; method in brief: as §3

| SMILES | Activity [2] [%] | Activity [3] [%] | Activity [6] [%] | Activity [10] [%] | LD50 [11] | Drug absorption [12] [%] | selectivity ratio [13] | Drug absorption [15] [%] | Activity [16] [%] | pKa [17] | Drug absorption [18] [%] | ED50 [22] [µmol/kg] | Activity [23] [%] | Activity [24] [%] | Activity [26] [%] | Activity [27] [%] | Activity [30] | also measured |
| --- | --- | --- | --- | --- | --- | --- | --- | --- | --- | --- | --- | --- | --- | --- | --- | --- | --- | --- |
| COc1cc(C(=O)N[C@@H]2CCC[C@@H]3CCN(C)C[C@H]32)cc(OC)c1OC (mixture of isomers) | 2 | 0 | -1 | -4 | 835 | 5.5 | 6.7 | 31.1 | -24 | 8.75 | 18.1 | 124 | -9 | 0 | 0 | -29 |  | Activity [1]: -1%; Activity [4]: -50%; Activity [5]: -14.4%; Activity [7]: -13.3%; Activity [8]: 23%; Activity [9]: -19%; Activity [14]: 105%; Activity [19]: -8%; Activity [20]: -2%; Activity [21]: -6%; Activity [25]: -44% |
| CN1CC[C@H]2CCC[C@@H](OC(=O)c3ccccc3)[C@H]2C1 (relative stereo) |  |  |  |  | 900 | 29.7 | 3.7 | 81.8 |  | 9.05 | 46 | 245 |  |  |  |  | Toxic | Activity [28]: Dose-dependent effect; Activity [29]: -55.5%; Activity [31]: -24.5%; Activity [32]: -23%; Activity [33]: -57.8% |
| COc1cc(C(=O)O[C@@H]2CCC[C@@H]3CCN(C)C[C@H]32)cc(OC)c1OC (mixture of isomers) | 131 | -12 | 300 | 530 | 338 | 17.1 | 4.5 | 69.5 | -50 | 8.82 | 19.7 | 74 | -6 | -7 | -17 | -71 | Toxic | Activity [34]: -42.4%; Activity [35]: 389%; Activity [36]: -58%; Activity [37]: -15%; Activity [38]: -54.5% |
| CN1CC[C@H]2CCC[C@@H](NC(=O)c3ccc(Cl)c(Cl)c3)[C@@H]2C1 (mixture of isomers) |  |  | 42 | 18 | 1304 | 20.5 | 12.7 | 59.3 | -30 |  | 25.7 | 104 |  | -11 | -5 | -58 |  | Activity [39]: -23%; Activity [40]: -72%; Activity [41]: 81%; Activity [42]: -45%; Activity [43]: -41.2% |
